Measurements published in ChEMBL document CHEMBL5223168, “Using Imidazo[2,1-b][1,3,4]thiadiazol Skeleton to Design and Synthesize Novel MNK Inhibitors” (ACS Med Chem Lett, 2023).
Calls of active or inactive are those of the source. The calls are words filed in the database; no cut-off is given here.

Legend:
A549 [1] = experiment: Induction of cell cycle arrest in human A549 cells assessed as accumulation of cells at G2/M phase at 5 uM incubated for 20 hrs by propidium iodide staining based flow cytometry (Rvb=15.5%); format: functional
[2] = system: MAP kinase-interacting kinase MNK1/2 (Homo sapiens); experiment: Inhibition of MNK in human A549 cells assessed as reduction in TNF-alpha level at 1 to 10 uM incubated for 48 hrs by ELISA; conditions: dose 1-10 µM
[3] = system: MAP kinase-interacting kinase MNK1/2 (Homo sapiens); experiment: Inhibition of MNK in human SKM-1 cells assessed as inhibition of eIF4E phosphorylation at 10 uM incubated for 2 hrs by Western blot analysis
A549 [4] = experiment: Induction of cell cycle arrest in human A549 cells assessed as accumulation of cells at G2/M phase at 5 uM incubated for 16 hrs by propidium iodide staining based flow cytometry (Rvb=11.8%); format: functional
A549 [5] = experiment: Inhibition of colony formation in human A549 cells at 1 to 5 uM measured after 10 days by crystal violet staining based clonogenic assay; format: functional, cell-based; conditions: dose 1-5 µM, time 10.0 day
Outline: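 Clonogenic assay over 10 days; cells treated with DMSO vehicle or compound at indicated concentrations, plates scanned and colonies quantified from three independent experiments.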

A549 [6] = experiment: Antitumor activity against human A549 cells xenografted in BALB/C nude mouse assessed as T/C ratio at 150 mg/kg, po QD for 14 days; format: functional; conditions: time 14 day
Outline: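 A549 xenografts in nude mice; compound given orally once daily at 75 or 150 mg/kg for 14 days, irinotecan reference at 3 mg/kg; tumor growth tracked as T/C ratio (relative tumor proliferation rate); body weight monitored.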

[7] = Oral bioavailability in mouse at 50 mg/kg and 25 mg/kg, iv and measured upto 24 hrs; format: ADME, organism-based; conditions: in vivo
A549 [8] = experiment: Induction of cell cycle arrest in human A549 cells assessed as accumulation of cells at S phase at 5 uM incubated for 16 hrs by propidium iodide staining based flow cytometry (Rvb=12.8%); format: functional
[9] = system: MAP kinase-interacting kinase MNK1/2 (Homo sapiens); experiment: Inhibition of MNK in human A549 cells assessed as inhibition of eIF4E phosphorylation at 3 uM incubated for 2 hrs by Western blot analysis
[10] = Apparent volume of distribution in mouse at 50 mg/kg, po and measured upto 24 hrs; format: ADME, organism-based; conditions: in vivo
[11] = Clearance in mouse at 25 mg/kg, iv and measured upto 24 hrs; format: ADME, organism-based; conditions: in vivo
[12] = system: MAP kinase-interacting kinase MNK1/2 (Homo sapiens); experiment: Inhibition of MNK in human NCI-H446 cells assessed as inhibition of eIF4E phosphorylation at 3 uM incubated for 2 hrs by Western blot analysis
[13] = Apparent volume of distribution in mouse at 25 mg/kg, iv and measured upto 24 hrs; format: ADME, organism-based; conditions: in vivo, read-out: Vz
A549 [14] = experiment: Induction of cell cycle arrest in human A549 cells assessed as decrease in cyclin D3 level at 5 uM incubated for 24 hrs by Western blot analysis; format: functional, cell-based
Outline: (§1)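 A549 and MDA-MB-231 cells treated 24 h with 5 μM; lysates resolved by SDS-PAGE and immunoblotted for cyclin B1, cyclin D3 and MMP-3.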

MDA-MB-231 [15] = experiment: Induction of cell cycle arrest in human MDA-MB-231 cells assessed as decrease in cyclin B1 level at 5 uM incubated for 24 hrs by Western blot analysis; format: functional, cell-based; outline: as §1
MDA-MB-231 [16] = experiment: Antiproliferative activity against human MDA-MB-231 cells assessed as reduction in cell viability at 5 uM incubated upto 6 days by trypan blue assay; format: functional, cell-based; conditions: time <= 6.0 day
Outline: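 A549 or MDA-MB-231 cells cultured with 5 μM compound for up to 6 days; cell number counted over time; p-eIF4E followed by immunoblot up to 96 h.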

A549 [17] = experiment: Antimigratory activity against human A549 cells assessed as inhibition of cell migration at 5 uM and measured upto 24 hrs by scratch wound healing assay; format: functional, cell-based
Outline: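 Scratch wound-healing: A549 or MDA-MB-231 monolayers wounded, then exposed to 5 μM compound or DMSO; wound imaged at 6 and 24 h; percentage change in wound area quantified by image analysis at each time point.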

[18] = system: MAP kinase-interacting kinase MNK1/2 (Homo sapiens); experiment: Inhibition of MNK in human MDA-MB-231 cells assessed as inhibition of eIF4E phosphorylation at 3 uM incubated for 2 hrs by Western blot analysis
A549 [19] = experiment: Induction of cell cycle arrest in human A549 cells assessed as accumulation of cells at S phase at 5 uM incubated for 8 hrs by propidium iodide staining based flow cytometry (Rvb=1.7%); format: functional
[20] = system: MAP kinase-interacting kinase MNK1/2 (Homo sapiens); experiment: Inhibition of MNK in human A549 cells assessed as reduction in MCP-1 level at 1 to 10 uM incubated for 48 hrs by ELISA; conditions: dose 1-10 µM
[21] = Toxicity in BALB/C nude mouse xenografted with human A549 cells assessed as body weight loss at 75 to 150 mg/kg, po QD for 14 days; format: organism-based; conditions: in vivo, 336 h, dose 75-150 mg/kg, time 14 day
Outline: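 A549 xenografts in nude mice dosed orally once daily at 75 or 150 mg/kg for 14 days; body weight monitored for tolerability, irinotecan 3 mg/kg as positive control group.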

A549 [22] = experiment: Induction of cell cycle arrest in human A549 cells assessed as decrease in cyclin B1 level at 5 uM incubated for 24 hrs by Western blot analysis; format: functional, cell-based; outline: as §1
[23] = system: MAP kinase-interacting kinase MNK1/2 (Mus musculus); experiment: Inhibition of MNK in wild type mouse MEF cells assessed as inhibition of eIF4E phosphorylation at 3 uM incubated for 2 hrs by Western blot analysis
A549 [24] = experiment: Downregulation of MMP-3 in human A549 cells at 5 uM incubated for 24 hrs by Western blot anlaysis; format: functional, cell-based; outline: as §1
[25] = Tmax in mouse at 50 mg/kg, po and measured upto 24 hrs; format: ADME, organism-based; conditions: in vivo
MEF = experiment: Inhibition of MNK in MNK2 knockout mouse MEF cells assessed as inhibition of eIF4E phosphorylation at 3 uM incubated for 2 hrs by Western blot analysis; format: cell-based
Outline: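 MEFs lacking MNK1 or MNK2 (wild-type for comparison) treated 2 h at indicated concentrations; lysates immunoblotted for p-eIF4E, which reflects the remaining MNK isoform; quantified from three independent experiments, SEM.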

[26] = target: Dual specificity protein kinase CLK1 (Homo sapiens) (UniProt P49759); experiment: Inhibition of CLK1 (unknown origin) at 3 uM in presence of ATP by kinase assay
Chain of Dual specificity protein kinase CLK1 (Homo sapiens) (P49759 whole entry, looked up): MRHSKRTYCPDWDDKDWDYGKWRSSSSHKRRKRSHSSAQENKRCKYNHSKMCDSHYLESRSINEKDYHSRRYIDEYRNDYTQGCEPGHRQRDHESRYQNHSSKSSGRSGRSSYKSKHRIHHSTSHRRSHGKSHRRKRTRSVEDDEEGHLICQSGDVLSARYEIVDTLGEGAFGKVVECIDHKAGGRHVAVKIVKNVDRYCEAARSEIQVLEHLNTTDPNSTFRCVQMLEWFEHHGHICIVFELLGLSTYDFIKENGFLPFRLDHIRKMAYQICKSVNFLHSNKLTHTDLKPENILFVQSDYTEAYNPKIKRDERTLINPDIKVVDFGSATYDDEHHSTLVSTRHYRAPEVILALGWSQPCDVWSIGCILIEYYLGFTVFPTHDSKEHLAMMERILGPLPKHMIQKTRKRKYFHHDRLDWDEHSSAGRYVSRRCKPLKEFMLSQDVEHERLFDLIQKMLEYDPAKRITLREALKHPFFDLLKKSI

A549 [27] = experiment: Induction of cell cycle arrest in human A549 cells assessed as accumulation of cells at G0/G1 phase at 5 uM incubated for 8 hrs by propidium iodide staining based flow cytometry (Rvb=91.7%); format: functional
[28] = Cmax in mouse at 50 mg/kg, po and measured upto 24 hrs; format: ADME, organism-based; parameters: dose 50 mg/kg, time < 24 hrs, route po; conditions: in vivo
[29] = target: Mitogen-activated protein kinase 9 (Homo sapiens) (UniProt P45984); experiment: Inhibition of JNK2 (unknown origin) at 3 uM in presence of ATP by kinase assay
Chain of Mitogen-activated protein kinase 9 (Homo sapiens) (P45984 whole entry, looked up): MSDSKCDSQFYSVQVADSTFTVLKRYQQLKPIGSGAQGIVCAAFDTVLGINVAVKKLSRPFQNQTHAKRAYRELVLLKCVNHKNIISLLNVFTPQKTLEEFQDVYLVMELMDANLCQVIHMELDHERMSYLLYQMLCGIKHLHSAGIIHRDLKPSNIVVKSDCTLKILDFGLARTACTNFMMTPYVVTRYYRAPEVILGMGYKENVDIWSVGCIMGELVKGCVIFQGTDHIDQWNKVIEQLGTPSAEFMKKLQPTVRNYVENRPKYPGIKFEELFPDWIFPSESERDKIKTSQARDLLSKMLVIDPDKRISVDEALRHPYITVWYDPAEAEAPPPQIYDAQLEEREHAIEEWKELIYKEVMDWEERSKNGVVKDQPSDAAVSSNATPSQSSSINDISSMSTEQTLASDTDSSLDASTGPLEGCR

Which Activity (A549 [1]) does the source give for `CN1CCN(C(=O)c2ccc(-c3nn4c(-c5ccc(C#N)cc5)cnc4s3)cc2)CC1` here?
Its Activity is 3.3%.

What about the inhibition [2] of the same compound?
The inhibition was “Active”.

What about the inhibition [3] of the same compound?
Its inhibition is “Active”.

And the Activity (A549 [4])?
The Activity was 5.2%.

What about the inhibition (A549 [5]) of the same compound?
The inhibition was “Dose-Dependent Effect”.

What about the T/C (A549 [6]) of the same compound?
The T/C was 0.5.

What about the bioavailability [7] of the same compound?
Its bioavailability is 60.9%.

What about the Activity (A549 [8]) of the same compound?
Its Activity is 5.2%.

What about the inhibition [9] of the same compound?
Its inhibition is “Active”.

And the Vz [10]?
The Vz was 3.155 L/kg.

And the clearance [11]?
The clearance was 5.13 mL/min/kg.

And the inhibition [12]?
Its inhibition is “Active”.

What about the Vd [13] of the same compound?
The Vd was 1.52 L/kg.

And the Activity (A549 [14])?
Its Activity is “Active”.

And the Activity (MDA-MB-231 [15])?
The Activity was “Active”.

What about the Activity (MDA-MB-231 [16]) of the same compound?
Its Activity is “Active”.

What about the Activity (A549 [17]) of the same compound?
The Activity was “Active”.

And the inhibition [18]?
Its inhibition is “Active”.

And the Activity (A549 [19])?
Its Activity is 2.7%.

What about the inhibition [20] of the same compound?
Its inhibition is “Active”.

What about the Activity [21] of the same compound?
The Activity was under 10%.

And the Activity (A549 [22])?
The Activity was “Active”.

And the inhibition [23]?
Its inhibition is “Active”.

What about the Activity (A549 [24]) of the same compound?
The Activity was “Active”.

What about the Tmax [25] of the same compound?
The Tmax was 1 h.

And the inhibition (MEF)?
The inhibition was 50%.

And the inhibition [26]?
The inhibition was “Active”.

And the Activity (A549 [27])?
The Activity was 88.2%.

And the Cmax [28]?
The Cmax was 17200 ng/mL.

And the inhibition [29]?
Its inhibition is “Active”.
